# S1P1 ag-PAM: S1P1 agonists and agonism potentiators, primary screen, cell-based, primary and confirmation screens, CRE-bla reporter; Sphingosine 1-phosphate receptor 1 (Homo sapiens), P21453; S1P1 CRE-bla cells, forskolin, beta-lactamase FRET, potentiator mode; S1P1 agonist co-added at EC20, 2 nM; 100% = saturating reference agonist, 0% = basal; activation, % at 9.5 µM; actives 0.57% (n = 56,000); AID 449, 2006;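 active = activation above a cutoff set at the mean activation of all tested compounds plus 3 SD, cut at about 54% in these data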;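 also: forskolin at 4 µM as EC80 and the EC20 agonist is SEW2871; 100% = SEW2871 at its EC100 plus forskolin at EC80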
# Target sequence (P21453 whole entry, looked up): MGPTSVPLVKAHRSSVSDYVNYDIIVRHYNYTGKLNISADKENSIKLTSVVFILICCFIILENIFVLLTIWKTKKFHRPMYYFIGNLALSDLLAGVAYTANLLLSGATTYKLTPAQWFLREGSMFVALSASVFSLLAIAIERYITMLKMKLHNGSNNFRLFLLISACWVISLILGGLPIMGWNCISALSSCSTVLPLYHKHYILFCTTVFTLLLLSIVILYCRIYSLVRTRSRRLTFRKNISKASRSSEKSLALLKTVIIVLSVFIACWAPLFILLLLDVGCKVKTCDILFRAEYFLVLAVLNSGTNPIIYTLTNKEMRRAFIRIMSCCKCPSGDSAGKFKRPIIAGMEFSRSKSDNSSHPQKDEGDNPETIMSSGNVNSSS
# HTR1E antagonist: 5-HT1E receptor antagonists, primary screen, cell-based, HTS | CHO 5-HT1E Ga15 NFAT-bla reporter, FRET, antagonist | inhibition, % at 6 µM | actives 0.99% (n = 65,000) | AID 571, 2007;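 active = inhibition above a set limit, the mean inhibition across every tested compound plus 3 SD, cut at about 29% in these data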;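 also: signal is the 460 over 535 nm emission ratio of beta-lactamase substrate; 0% = agonist plus DMSO wells and 100% = wells without agonist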
# 5HT1a ag: human 5-HT1a receptor agonists, primary screen, cell-based, CHO, Ga15 NFAT-bla reporter; CHO 5-HT1a Ga15 NFAT-bla reporter, FRET ratio; 0% basal, 100% maximal reference agonist; AID 567, 2006; 5-hydroxytryptamine receptor 1A (Homo sapiens), P08908; actives 0.56% (n = 65,000); activation, % at 10 µM;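 active = activation above the screen-wide mean activation plus 3 SD, cut at about 19% in these data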;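 also: 0% = DMSO wells and 100% = 5-CT at EC100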
# 5HT1E ag: 5-HT1E receptor agonists, primary screen, cell-based, HTS | CHO 5-HT1E Ga15 NFAT-bla reporter, FRET; 0% DMSO wells, 100% control agonist wells | activation, % at 6 µM | actives 0.69% (n = 65,000) | AID 574, 2007;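 active = activation above a set limit, the screen-wide mean activation plus 3 SD, cut at about 8.5% in these data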;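 also: 100% = positive control agonist at 1 µM giving full maximal response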
# S1P3 ag: human S1P3 receptor agonists, primary screen, cell-based, primary and confirmation, NFAT-BLA reporter; Sphingosine 1-phosphate receptor 3 (Homo sapiens), Q99500; S1P3 NFAT-BLA reporter cells, agonism, FRET ratio; relative to 1 µM S1P, basal subtracted; activation, % at 4.5 µM; actives 0.1% (n = 60,000); AID 373, 2006;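 active = activation above the screen-wide mean plus 3 SD, cut at about 4.5% in these data, passing the limit was not always enough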
#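 Benchmarks: high control 1 µM S1P / System: stable CHO line with human S1P3, Gα16, NFAT-BLA reporter / Dosing: single compound concentration, 4.5 µM final / Timing: 4 h compound at 37 °C, 2 h substrate at RT / Measured by: FRET β-lactamase substrate fluorescence, excitation 405 nm, 460/535 nm emission ratio, background-subtracted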
# 5HT1a antag: human 5-HT1a receptor antagonists, primary screen, cell-based, CHO, Ga15 NFAT-bla reporter; CHO 5-HT1a Ga15 NFAT-bla reporter, antagonist mode; actives 0.68% (n = 62,000); AID 612, 2007; 5-hydroxytryptamine receptor 1A (Homo sapiens), P08908; inhibition, % at 10 µM;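 active = inhibition above the mean of all tested compounds plus 3 SD, cut at about 43% in these data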;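 also: receptor stimulated by 5-CT agonist at 100 nM near EC80; beta-lactamase reporter measured by ratiometric fluorescence of a cleavable substrate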
# Starred values were filed as active, the others as inactive; / = no result given. Sampled rows, rich in hits. Any-hit rate of the full collection: about 3%.
SMILES,S1P1 ag-PAM,HTR1E antagonist,5HT1a ag,5HT1E ag,S1P3 ag,5HT1a antag
Cn1c(=O)c2c(nc(N3CCCCCC3)n2CC(=O)c2ccccc2)n(C)c1=O,12.8,6.2,-0.6,0.2,-0.4,5.3
COc1ccc(-c2cc(C(=O)N3CCN(C(c4ccccc4)c4ccccc4)CC3)no2)cc1,-9.2,-3.6,-3.4,1.4,-1.2,44.0*
N=c1n(CCN2CCCCC2)c2ccccc2n1CC(O)c1cccc(Br)c1 (stereo not given),-1.3,-1.2,-5.0,0.3,-0.8,54.1*
Cc1nnc(SC(=O)N2c3ccccc3Sc3ccccc32)s1,115.1*,24.1,-1.4,0.1,-0.5,74.1*
COc1cccc(-c2nn(C)c3sc(C(=O)NCc4ccccn4)cc23)c1,-14.2,42.0*,-1.2,-1.0,-1.1,19.7
CCOC(=O)CSC1=C(C#N)C(c2ccc(Cl)cc2)CC(=O)N1 (stereo not given),-11.2,18.7,-0.6,0.6,-0.1,3.1
COCCn1cnnc1SCC(=O)c1ccc(S(=O)(=O)N2CCCC2)cc1,-0.1,0.7,-1.7,0.5,-0.4,-2.5
O=C(O)c1ccc(OCC(O)Cn2cnc3ccccc32)cc1 (stereo not given),-3.4,-10.6,0.3,9.3*,-0.4,2.8
Cc1cc(C)n(Cc2ccc(C(=O)NCc3ccco3)o2)n1,/,-6.7,-1.7,0.7,/,7.5
COc1ccc(CC(=O)Nc2cccc(-c3nnc(-c4cccc(C)c4)o3)c2)cc1OC,/,80.1*,-0.8,1.7,-1.6,91.7*
CC(C)(C)OC(=O)N[C@@H](Cc1ccccc1)c1nnc(S(=O)(=O)Cc2cccc(F)c2)o1,69.8*,45.9*,-2.5,1.1,-0.9,67.3*
Clc1ccc(OCCCn2cncn2)cc1Cl,6.5,6.6,-1.1,-0.2,-0.5,12.4
COc1ccc(NC(=O)c2cc(-c3ccccc3OC)on2)cc1,42.1,26.2,-3.2,-0.4,-0.5,21.6
CCOC(=O)CSC1=C(C#N)C(c2ccc(C)o2)CC(=O)N1 (stereo not given),-10.8,42.7*,-2.6,-0.2,-1.2,34.4
O=C(O)C1CSCN1S(=O)(=O)c1cccc2nsnc12 (stereo not given),1.4,-11.1,-0.8,9.7*,-0.7,/
COc1ccc(-c2cc(C(=O)N3CCN(C(c4ccccc4)c4ccccc4)CC3)no2)cc1OC,-0.4,-24.9,-2.4,1.9,-0.4,37.2
O=C(CCS(=O)(=O)c1ccccc1)Nc1nc2c(s1)COc1ccccc1-2,8.5,-8.0,1.1,0.5,-0.5,16.5
CCOc1ccccc1C1CC(=O)Nc2cc3c(cc21)OCCO3 (stereo not given),-2.1,63.8*,-3.5,-1.2,-0.5,43.5*
CC1CCN(S(=O)(=O)c2ccc(Cl)cc2)CC1,-6.3,8.5,1.0,-1.2,-1.8,-1.0
c1cc2c(cc1C1=Nn3c(nnc3C3CCCCC3)SC1)OCO2,-12.7,31.5*,0.8,-2.1,-1.9,/
O=c1[nH]c(=O)n(CCO)c2nnn(Cc3ccccc3)c12,-14.1,-0.4,-1.9,0.4,-0.3,11.0
O=S(=O)(c1cccc(S(=O)(=O)N2CCCC2)c1)c1cccc(S(=O)(=O)N2CCCC2)c1,1.6,-5.9,-6.3,-0.9,-1.0,-5.9
Cc1ccccc1S(=O)(=O)Cc1ccc(C(=O)N2CCN(c3cccc(C)c3C)CC2)o1,29.0,21.8,1.9,32.4*,-1.6,15.5
O=C(NCC1CCCO1)c1cc2n(n1)C(C(F)(F)F)CC(c1ccc(F)cc1)N2 (stereo not given),-0.8,-6.5,-3.5,0.4,0.0,-8.5
NC(Cc1ccc2nonc2c1)C(=O)O (stereo not given),-11.2,-10.5,53.7*,-0.2,0.1,2.6
SMILES,S1P1 ag-PAM,HTR1E antagonist,5HT1a ag,5HT1E ag,S1P3 ag,5HT1a antag
COc1ccc(F)cc1S(=O)(=O)Nc1ccc(C)cc1,4.5,-1.1,-2.9,-0.8,0.0,8.7
O=C(CCN1C(=O)COc2ccccc21)NCCN1CCN(c2cccc(Cl)c2)CC1,12.9,7.1,2.5,9.6*,-1.0,32.9
C=CCOc1ccc(/C(O)=C2/C(=O)C(=O)N(CCCn3ccnc3)C2c2cccs2)cc1 (stereo not given),1.0,-1.7,-0.1,0.7,-0.6,-0.6
Cc1cc(N2C3CCC2CC(O)(c2ccc(F)cc2)C3)nc(-c2ccccc2)n1 (stereo not given),17.1,23.1,-1.2,-1.0,-1.3,43.1*
CCN(CC(=O)Nc1ccc2c(c1)OCCO2)c1nc(-c2cccnc2)nc2ccccc12,-45.9,-7.4,-0.6,-0.2,0.0,-15.8
O=C(c1cc2nc3c(c(C(F)(F)F)n2n1)CCc1ccccc1-3)N1CCN2CCCC2C1 (stereo not given),-53.5,3.1,1.4,0.0,1.1,-13.5
O=C(COC(=O)c1ccc(S(=O)(=O)N2CCCC2)cc1)NCc1ccccc1,-53.9,-10.9,-6.4,-0.6,1.6,-3.6
O=C1c2ccccc2C(O)(Cc2ccccc2)N1c1ccc2c(c1)OCO2 (stereo not given),-7.3,5.4,-0.5,-1.2,-0.6,15.0
COCCOC(=O)C1=C(C)Nc2nc(C)nn2C1c1ccc(F)cc1 (stereo not given),4.8,-1.5,30.5*,0.6,-1.3,-2.9
COC(=O)c1cc(Nc2ncnc3c2cnn3-c2ccccc2)cc(C(=O)OC)c1,-0.1,-5.0,-3.7,0.4,-1.1,-7.7
O=C(COc1ccc(-c2nnco2)cc1)NC1CCCc2ccccc21 (stereo not given),-8.1,-1.3,-2.2,-0.4,-0.1,-9.4
COc1ccccc1-n1nnnc1SCc1cc2c(cc1Br)OCO2,58.9,28.9*,-1.6,0.1,-0.9,27.2
C=CCSc1nc(N)c(C#N)c(-c2ccccc2)c1C#N,-16.4,40.7*,-1.1,-1.0,-1.6,7.2
O=C(NCc1cccnc1)C1c2ccccc2C(=O)N1C1CCCC1 (stereo not given),1.2,-8.6,-5.5,-0.1,-0.9,-0.8
CC(C)=CC(=O)Nc1ccc(Br)cc1,25.4,3.1,-2.4,-1.8,-0.5,3.3
O=C(NCCCN1CCCC1=O)c1cccc(N2CCCC2=O)c1,-10.0,8.7,-1.5,-1.0,-0.7,2.9
O=C(Nc1nc2c(s1)CCCC2)c1cc2n(n1)C(C(F)(F)F)CC(C1CC1)N2 (stereo not given),106.8*,7.5,-0.8,0.5,-0.3,-1.4
